Published values pooled from the literature.
Each line is one published result; the experiments were not run side by side.
Target: Phosphatidylinositol 3-kinase C2 domain-containing subunit gamma (PIK3C2G, Homo sapiens, UniProt O75747)
Sequence (O75747 1-1486, as in one of the studies): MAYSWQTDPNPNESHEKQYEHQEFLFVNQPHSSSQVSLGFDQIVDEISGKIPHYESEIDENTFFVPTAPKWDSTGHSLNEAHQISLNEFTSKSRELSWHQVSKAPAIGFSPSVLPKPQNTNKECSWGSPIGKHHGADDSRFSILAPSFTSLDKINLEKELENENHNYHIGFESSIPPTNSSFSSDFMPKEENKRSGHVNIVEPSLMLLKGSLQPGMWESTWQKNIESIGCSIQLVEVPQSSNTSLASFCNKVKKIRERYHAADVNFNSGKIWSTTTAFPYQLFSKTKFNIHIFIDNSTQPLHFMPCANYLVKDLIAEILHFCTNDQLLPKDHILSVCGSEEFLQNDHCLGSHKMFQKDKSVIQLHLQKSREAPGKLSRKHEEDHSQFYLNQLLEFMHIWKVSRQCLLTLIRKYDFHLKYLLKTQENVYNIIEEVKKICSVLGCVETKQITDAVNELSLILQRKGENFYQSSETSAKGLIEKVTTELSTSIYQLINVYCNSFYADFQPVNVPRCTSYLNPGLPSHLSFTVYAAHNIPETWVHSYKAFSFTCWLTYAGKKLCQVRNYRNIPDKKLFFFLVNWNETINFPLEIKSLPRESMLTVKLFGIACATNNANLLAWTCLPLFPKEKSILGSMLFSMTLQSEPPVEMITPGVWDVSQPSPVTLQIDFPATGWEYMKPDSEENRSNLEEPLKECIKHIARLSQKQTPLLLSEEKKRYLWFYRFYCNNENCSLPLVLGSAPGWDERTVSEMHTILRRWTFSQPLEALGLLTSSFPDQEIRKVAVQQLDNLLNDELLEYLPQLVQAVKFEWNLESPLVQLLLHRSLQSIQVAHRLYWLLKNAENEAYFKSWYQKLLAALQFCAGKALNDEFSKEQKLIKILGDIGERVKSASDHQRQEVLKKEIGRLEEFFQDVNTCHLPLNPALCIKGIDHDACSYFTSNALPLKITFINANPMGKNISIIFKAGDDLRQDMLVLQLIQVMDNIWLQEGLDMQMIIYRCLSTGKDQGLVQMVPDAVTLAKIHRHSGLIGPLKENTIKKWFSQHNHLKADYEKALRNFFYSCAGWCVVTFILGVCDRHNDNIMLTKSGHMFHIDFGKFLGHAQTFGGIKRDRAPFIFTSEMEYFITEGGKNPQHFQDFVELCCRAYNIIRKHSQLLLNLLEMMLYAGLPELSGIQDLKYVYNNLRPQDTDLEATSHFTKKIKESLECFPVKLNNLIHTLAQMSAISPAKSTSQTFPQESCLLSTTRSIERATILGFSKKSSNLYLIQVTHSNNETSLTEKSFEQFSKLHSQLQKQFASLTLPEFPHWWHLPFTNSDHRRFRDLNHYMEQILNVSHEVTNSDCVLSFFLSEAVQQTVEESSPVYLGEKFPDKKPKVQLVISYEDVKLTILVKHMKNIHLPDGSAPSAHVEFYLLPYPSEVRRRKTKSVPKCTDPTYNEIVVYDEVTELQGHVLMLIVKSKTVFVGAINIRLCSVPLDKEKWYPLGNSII

test	setting	remaining binding [%]	Compound
binding	1 µM	100	CN(C)c1nccc(-c2cnn3ncccc23)n1
cell-free assay, competition with immobilised ligand	1 µM	75	O=C(NCc1ncc(C(F)(F)F)cc1Cl)c1ccc2c(c1)C1(CCS(=O)(=O)CC1)[C@@H](C1CC1)N2S(=O)(=O)c1ccc(F)cc1
binding, competition with immobilised ligand	0.1 µM	92	C[C@@H](c1ccc(-n2cnc3c(N)ncnc32)cc1)N1CCc2nn(C)c(Cc3ccccc3)c2C1=O
binding, competition with immobilised ligand	1 µM	96	O=C(c1ccc(Nc2ncc(Cl)c(-c3cc4ccccc4s3)n2)cc1)N1CCC(N2CCCC2)CC1
cell-free assay, competition with immobilised ligand	1 µM	85	CC(=O)N1CCC(c2ccc(C(=O)NC3=NCCN3)cc2C(F)(F)F)CC1
binding, competition with immobilised ligand	1 µM	100	O=C(Nc1c[nH]nc1C(=O)NC1CCNCC1)c1cc(F)cc(F)c1
binding	1 µM	100	N[C@H]1CCN(c2nccc(-c3cnn4ncccc34)n2)C1
binding, competition with immobilised ligand	10 µM	51	c1cncc(-c2cccc(Nc3nccc(NC4CCCCC4)n3)c2)c1
cell-free assay, competition with immobilised ligand	1 µM	86	COc1ccc2c(O[C@@H]3C[C@H]4C(=O)N[C@]5(C(=O)O)CC5/C=C\CCCCC[C@H](NC(=O)OC5CCCC5)C(=O)N4C3)cc(-c3csc(NC(=O)C(C)C)n3)nc2c1C (some centres unmarked)
binding	1 µM	99	CN(c1nccc(-c2cnn3ncccc23)n1)C1CC1
binding, competition with immobilised ligand	1 µM	68	O=C(NCCCN1CCOCC1)c1ccc(Nc2nccc(-c3cc4ccccc4s3)n2)cc1
cell-free assay, competition with immobilised ligand	1 µM	61	CC1=C(C#N)C(c2ccc3c(c2)c(NC(=O)c2ccccc2C)nn3C)C(C#N)=C(C)N1
binding	1 µM	51	CN(C)c1nccc(-c2cnc3ncccn23)n1
binding, competition with immobilised ligand	1 µM	100	O=C(c1ccc(Nc2ncc(Cl)c(-c3ccc(Cl)s3)n2)cc1)N1CCC(N2CCCC2)CC1
binding	1 µM	56	CN(C)c1ncc(F)c(-c2cnn3ncccc23)n1
binding, competition with immobilised ligand	10 µM	9.6	Cc1nc(NC(=O)N2CCC[C@H]2C(N)=O)sc1-c1ccnc(C(C)(C)C(F)(F)F)c1
binding, competition with immobilised ligand	1 µM	100	CNC(=O)[C@@H]1CC[C@@H](n2c(-c3ccc4cnccc4c3)nc3ccc(C(=O)NCc4cccc(C(N)=O)c4)cc32)C1
cell-free assay, competition with immobilised ligand	1 µM	73	N#CC1(c2ccccn2)CCN(Cc2cc(C(=O)N3CCCC3)c(=O)n3ccccc23)CC1
binding, competition with immobilised ligand	1 µM	54	COc1cnc(Nc2cccc(S(N)(=O)=O)c2)nc1N1CCN(c2ccccc2)C(=O)C1
cell-free assay, competition with immobilised ligand	1 µM	100	Cc1nc(C2CCN(C(=O)c3ccc(OC(F)(F)F)cc3N)CC2)c2ncc(N3CCN(C)CC3)cc2n1
